Results from ChEMBL document CHEMBL1149718, “Antibacterial activity of crinitol and its potentiation” (1992).
Converted amounts (≈) assume the structure as drawn. The source made the active and inactive calls. No cut-off for these calls is given here.

Experiments:
Staphylococcus aureus [1] = test: Antibacterial activity against Staphylococcus aureus ATCC 12598 up to 800 ug/ml after 2 days by broth dilution method; type: functional, organism-based
Summary of the method: (§1)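 Broth dilution in 0.8% nutrient broth, 0.5% yeast extract and 0.1% glucose. Compound in DMF, diluted twofold, 1% DMF final, highest 800 µg/ml. Inoculum was a 2-day-old culture, reactivated at 30° with shaking (B. subtilis), at 30° stationary (Br. ammoniagenes) or at 37° stationary (others). Stationary incubation 2 days; growth by OD at 660 nm; MIC = lowest concentration with no growth.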

Bacillus subtilis [2] = test: Antibacterial activity against Bacillus subtilis ATCC 9372 up to 800 ug/ml after 2 days by broth dilution method; type: functional, organism-based; summary of the method: as §1
[3] = tested on: Corynebacterium ammoniagenes; test: Antibacterial activity against Brevibacterium ammoniagenes ATCC 6872 up to 800 ug/ml after 2 days by broth dilution method; type: functional, organism-based; summary of the method: as §1
Cutibacterium acnes [4] = test: Antibacterial activity against Propionibacterium acnes ATCC 11827 up to 800 ug/ml after 2 days by broth dilution method; type: functional, organism-based; summary of the method: as §1
Streptococcus mutans [5] = test: Antibacterial activity against Streptococcus mutans ATCC 25175 up to 800 ug/ml after 2 days by broth dilution method; type: functional, organism-based
Summary of the method: (§2)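 Twofold broth dilution in 3.7% brain heart infusion broth. Sample dissolved in DMF, 1% DMF final, top concentration 800 µg/ml. Inoculated with 2-day-old culture reactivated in stationary culture at 37°. Stationary incubation for 2 days, turbidity read at 660 nm; MIC taken as lowest concentration showing no growth.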

Streptococcus mutans [6] = test: Antibacterial activity against Streptococcus mutans ATCC 25175 after 2 days by broth dilution method; type: functional; conditions: ATCC 25175, 48 h; summary of the method: as §2
Staphylococcus aureus [7] = test: Antibacterial activity against Staphylococcus aureus ATCC 12598 after 2 days by broth dilution method; type: functional; conditions: ATCC 12598, 48 h; summary of the method: as §1
Bacillus subtilis [8] = test: Antibacterial activity against Bacillus subtilis ATCC 9372 after 2 days by broth dilution method in presence of 0.5 MIC of crinitol; type: functional; conditions: ATCC 9372, 48 h
Streptococcus mutans [9] = test: Ratio of MIC for Streptococcus mutans ATCC 25175 to MIC for Streptococcus mutans ATCC 25175 in presence of 0.5 MIC of crinitol; type: functional
Streptococcus mutans [10] = test: Antibacterial activity against Streptococcus mutans ATCC 25175 after 2 days by broth dilution method in presence of 0.5 MIC of crinitol; type: functional; conditions: ATCC 25175, 48 h
Cutibacterium acnes [11] = test: Antibacterial activity against Propionibacterium acnes ATCC 11827 after 2 days by broth dilution method in presence of 0.5 MIC of crinitol; type: functional; conditions: ATCC 11827, 48 h
[12] = tested on: Corynebacterium ammoniagenes; test: Antibacterial activity against Brevibacterium ammoniagenes ATCC 6872 after 2 days by broth dilution method in presence of 0.5 MIC of crinitol; type: functional; conditions: ATCC 6872, 48 h
[13] = tested on: Corynebacterium ammoniagenes; test: Antibacterial activity against Brevibacterium ammoniagenes ATCC 6872 after 2 days by broth dilution method; type: functional; conditions: ATCC 6872, 48 h; summary of the method: as §1
Bacillus subtilis [14] = test: Antibacterial activity against Bacillus subtilis ATCC 9372 after 2 days by broth dilution method; type: functional; conditions: ATCC 9372, 48 h; summary of the method: as §1
Cutibacterium acnes [15] = test: Antibacterial activity against Propionibacterium acnes ATCC 11827 after 2 days by broth dilution method; type: functional; conditions: ATCC 11827, 48 h; summary of the method: as §1
Cutibacterium acnes [16] = test: Antibacterial activity against Propionibacterium acnes ATCC 11827 after 2 days by broth dilution method in presence of 0.5 MIC of butylated hydroxytoluene; type: functional; conditions: ATCC 11827, 48 h
Summary of the method: (§3)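 Checkerboard: twofold dilutions of crinitol crossed with twofold dilutions of the antioxidant (BHA or BHT). Medium was nutrient broth/yeast extract/glucose, or 3.7% brain heart infusion for S. mutans. DMF at 1% final, 2-day-old inoculum, stationary culture 2 days. Growth by OD 660 nm; MIC = lowest concentration without growth.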

Cutibacterium acnes [17] = test: Antibacterial activity against Propionibacterium acnes ATCC 11827 after 2 days by broth dilution method in presence of 0.5 MIC of butylated hydroxyanisole; type: functional; conditions: ATCC 11827, 48 h; summary of the method: as §3
Bacillus subtilis [18] = test: Ratio of MIC for Bacillus subtilis ATCC 9372 to MIC for Bacillus subtilis ATCC 9372 in presence of 0.5 MIC of butylated hydroxytoluene; type: functional
Bacillus subtilis [19] = test: Antibacterial activity against Bacillus subtilis ATCC 9372 after 2 days by broth dilution method in presence of 0.5 MIC of butylated hydroxyanisole; type: functional; conditions: ATCC 9372, 48 h; summary of the method: as §3
Streptococcus mutans [20] = test: Ratio of MIC for Streptococcus mutans ATCC 25175 to MIC for Streptococcus mutans ATCC 25175 in presence of 0.5 MIC of butylated hydroxytoluene; type: functional
[21] = tested on: Corynebacterium ammoniagenes; test: Antibacterial activity against Brevibacterium ammoniagenes ATCC 6872 after 2 days by broth dilution method in presence of 0.5 MIC of butylated hydroxyanisole; type: functional; conditions: ATCC 6872, 48 h; summary of the method: as §3
[22] = tested on: Corynebacterium ammoniagenes; test: Ratio of MIC for Brevibacterium ammoniagenes ATCC 6872 to MIC for Brevibacterium ammoniagenes ATCC 6872 in presence of 0.5 MIC of butylated hydroxyanisole; type: functional
Bacillus subtilis [23] = test: Ratio of MIC for Bacillus subtilis ATCC 9372 to MIC for Bacillus subtilis ATCC 9372 in presence of 0.5 MIC of butylated hydroxyanisole; type: functional
Staphylococcus aureus [24] = test: Antibacterial activity against Staphylococcus aureus ATCC 12598 after 2 days by broth dilution method in presence of 0.5 MIC of butylated hydroxyanisole; type: functional; conditions: ATCC 12598, 48 h; summary of the method: as §3
Cutibacterium acnes [25] = test: Ratio of MIC for Propionibacterium acnes ATCC 11827 to MIC for Propionibacterium acnes ATCC 11827 in presence of 0.5 MIC of butylated hydroxyanisole; type: functional
Streptococcus mutans [26] = test: Antibacterial activity against Streptococcus mutans ATCC 25175 after 2 days by broth dilution method in presence of 0.5 MIC of butylated hydroxytoluene; type: functional; conditions: ATCC 25175, 48 h; summary of the method: as §3
Streptococcus mutans [27] = test: Antibacterial activity against Streptococcus mutans ATCC 25175 after 2 days by broth dilution method in presence of 0.5 MIC of butylated hydroxyanisole; type: functional; conditions: ATCC 25175, 48 h; summary of the method: as §3
Staphylococcus aureus [28] = test: Antibacterial activity against Staphylococcus aureus ATCC 12598 after 2 days by broth dilution method in presence of 0.5 MIC of butylated hydroxytoluene; type: functional; conditions: ATCC 12598, 48 h; summary of the method: as §3
Cutibacterium acnes [29] = test: Ratio of MIC for Propionibacterium acnes ATCC 11827 to MIC for Propionibacterium acnes ATCC 11827 in presence of 0.5 MIC of butylated hydroxytoluene; type: functional
Bacillus subtilis [30] = test: Antibacterial activity against Bacillus subtilis ATCC 9372 after 2 days by broth dilution method in presence of 0.5 MIC of butylated hydroxytoluene; type: functional; conditions: ATCC 9372, 48 h; summary of the method: as §3
[31] = tested on: Corynebacterium ammoniagenes; test: Antibacterial activity against Brevibacterium ammoniagenes ATCC 6872 after 2 days by broth dilution method in presence of 0.5 MIC of butylated hydroxytoluene; type: functional; conditions: ATCC 6872, 48 h; summary of the method: as §3
[32] = tested on: Corynebacterium ammoniagenes; test: Ratio of MIC for Brevibacterium ammoniagenes ATCC 6872 to MIC for Brevibacterium ammoniagenes ATCC 6872 in presence of 0.5 MIC of butylated hydroxytoluene; type: functional
Staphylococcus aureus [33] = test: Antibacterial activity against Staphylococcus aureus ATCC 12598 after 2 days by broth dilution method in presence of 0.5 MIC of crinitol; type: functional; conditions: ATCC 12598, 48 h

Row | MIC (Streptococcus mutans [6]) [µg/mL] | MIC (Staphylococcus aureus [7]) [µg/mL] | MIC [13] [µg/mL] | MIC (Bacillus subtilis [14]) [µg/mL] | MIC (Cutibacterium acnes [15]) [µg/mL] | SMILES | Activity (Staphylococcus aureus [1]) | Activity (Bacillus subtilis [2]) | Activity [3] | Activity (Cutibacterium acnes [4]) | Activity (Streptococcus mutans [5]) | other results
1 | – | – | – | – | – | CC(C)=CCC/C(C)=C/CC/C(C)=C/CC/C(C)=C/CO | inactive | inactive | inactive | inactive | inactive | –
2 | 25 (≈ 113 µM) | > 800 | 25 (≈ 113 µM) | 25 (≈ 113 µM) | 25 (≈ 113 µM) | Cc1cc(C(C)(C)C)c(O)c(C(C)(C)C)c1 [BUTYLATED HYDROXYTOLUENE] | – | – | – | – | – | MIC (Bacillus subtilis [8]): 6.25 µg/mL; Ratio (Streptococcus mutans [9]): 16; MIC (Streptococcus mutans [10]): 1.57 µg/mL; MIC (Cutibacterium acnes [11]): 6.25 µg/mL; MIC [12]: 12.5 µg/mL
3 | – | – | – | – | – | CC(=O)O[C@@H](/C=C(\C)CCC=C(C)C)C/C(C)=C/CC/C(C)=C/CO | inactive | inactive | inactive | inactive | inactive | –
4 | – | – | – | – | – | CC(C)=CCC/C(C)=C/C(=O)C/C(C)=C/CC/C(C)=C/CO | inactive | inactive | inactive | inactive | inactive | –
5 | – | – | – | – | – | CC(=O)OC/C=C(\C)CC/C=C(\C)C[C@H](/C=C(\C)CCC=C(C)C)OC(C)=O | inactive | inactive | inactive | inactive | inactive | –
6 | 50 (≈ 163 µM) | 400 (≈ 1310 µM) | 100 (≈ 326 µM) | 50 (≈ 163 µM) | 25 (≈ 81.6 µM) | CC(C)=CCC/C(C)=C/[C@H](O)C/C(C)=C/CC/C(C)=C/CO [CRINITOL] | – | – | – | – | – | MIC (Cutibacterium acnes [16]): 6.25 µg/mL; MIC (Cutibacterium acnes [17]): 6.25 µg/mL; Ratio (Bacillus subtilis [18]): 4; MIC (Bacillus subtilis [19]): 50 µg/mL; Ratio (Streptococcus mutans [20]): 64; MIC [21]: 100 µg/mL; Ratio [22]: 1; Ratio (Bacillus subtilis [23]): 1; MIC (Staphylococcus aureus [24]): 400 µg/mL; Ratio (Cutibacterium acnes [25]): 4; MIC (Streptococcus mutans [26]): 0.78 µg/mL; MIC (Streptococcus mutans [27]): 12.5 µg/mL; MIC (Staphylococcus aureus [28]): 400 µg/mL; Ratio (Cutibacterium acnes [29]): 4; MIC (Bacillus subtilis [30]): 12.5 µg/mL; MIC [31]: 50 µg/mL; Ratio [32]: 2

Row | SMILES | MIC (Streptococcus mutans [6]) [µg/mL] | MIC (Staphylococcus aureus [7]) [µg/mL] | MIC [13] [µg/mL] | MIC (Bacillus subtilis [14]) [µg/mL] | MIC (Cutibacterium acnes [15]) [µg/mL] | Activity (Staphylococcus aureus [1]) | Activity (Bacillus subtilis [2]) | Activity [3] | Activity (Cutibacterium acnes [4]) | Activity (Streptococcus mutans [5]) | other results
7 | COc1ccc(O)c(C(C)(C)C)c1.COc1ccc(O)cc1C(C)(C)C [BUTYLATED HYDROXYANISOLE] | 100 | 200 | 200 | 100 | 50 | – | – | – | – | – | MIC (Bacillus subtilis [8]): 50 µg/mL; Ratio (Streptococcus mutans [9]): 18; MIC (Streptococcus mutans [10]): 12.5 µg/mL; MIC (Cutibacterium acnes [11]): 6.25 µg/mL; MIC [12]: 100 µg/mL; MIC (Staphylococcus aureus [33]): 200 µg/mL
